The source of these data is ChEMBL document CHEMBL1134055, “The synthesis of amino-acid functionalized beta-carbolines as topoisomerase II inhibitors” (2001).

Experiment [1] has as its system PC-3. The experiment in a line: In vitro cell growth inhibition of PC3 cell line determined using Non-Radioactive Cell Proliferation Assay at a dose of 50 uM. Format: functional, Homo sapiens. The essentials: (§1)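 Tetrazolium-type colorimetric proliferation assay (CellTiter 96 AQueous, non-radioactive); cells treated at 10, 50 and 100 µM; read as percent cell survival. All points in quadruplicate. Vehicle control DMSO (0.20%); m-AMSA (20, 40 µM) as reference control.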

The test system of experiment [2] is PC-3. The experiment in a line: In vitro cell growth inhibition of PC3 cell line determined using non-radioactive cell proliferation assay at a dose of 100 uM. In kind it is functional, Homo sapiens. A digest of the protocol: as §1
Experiment [3] has as its system NCI-H520. Nature of the experiment: In vitro cell growth inhibition of H520 cell line determined using Non-Radioactive Cell Proliferation Assay at a dose of 100 uM. In kind it is functional, Homo sapiens. A digest of the protocol:
as §1

For experiment [4], the system named is NCI-H520. Nature of the experiment: In vitro cell growth inhibition of H520 cell line determined using non-radioactive cell proliferation assay at a dose of 10 uM. Format: functional, Homo sapiens. A digest of the protocol:
as §1

The test system of experiment [5] is NCI-H520. Nature of the experiment: In vitro cell growth inhibition of H520 cell line determined using non-radioactive cell proliferation assay at a dose of 50 uM. Format: functional, Homo sapiens. The essentials: as §1
Experiment [6] relates to PC-3. The experiment in a line: In vitro cell growth inhibition of PC3 cell line determined using Non-Radioactive Cell Proliferation Assay at a dose of 10 uM. In kind it is functional, Homo sapiens. A digest of the protocol: as §1
Experiment [7] deals with NCI-H520. The experiment in a line: In vitro cell growth inhibition of H520 cell line determined using non-radioactive cell proliferation assay at a dose of 100 uM. In kind it is functional, Homo sapiens. A digest of the protocol: as §1
Experiment [8] deals with PC-3. Nature of the experiment: In vitro cell growth inhibition of PC3 cell line determined using non-radioactive cell proliferation assay at a dose of 50 uM. Format: functional, Homo sapiens. A digest of the protocol:
as §1

Experiment [9] concerns PC-3. Nature of the experiment: In vitro cell growth inhibition of PC3 cell line determined using non-radioactive cell proliferation assay at a dose of 10 uM. In kind it is functional, Homo sapiens. The essentials:
as §1

Experiment [10] in a line: Inhibition of topo II-mediated DNA relaxation measured by topo II-mediated DNA relaxation assay; - indicates drug does not interaction with topo II. In kind it is functional. A digest of the protocol: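 Relaxation of supercoiled plasmid pUC18 DNA (E. coli) by topo II (2.0 units per reaction) in Tris-Cl pH 8.0 buffer with KCl, MgCl2, ATP, DTT and BSA; 1 µL of 1 mM drug in 10% DMSO per 10 µL reaction, enzyme added last; 37 °C for 30-45 min. Stopped with sarkosyl buffer, chloroform/isoamyl alcohol extraction, 1% agarose gel, ethidium stain. Densitometric qualitative scoring; gels in triplicate.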

On to `COC(=O)[C@H](Cc1ccccc1)NC(=O)[C@@H]1Cc2c([nH]c3ccccc23)[C@@H](c2cc(OC)c(O)c(OC)c2)N1`, for which the Cell survival with PC-3 [1] is 90.6%; with PC-3 [2], 18%; in the experiment with NCI-H520 [3] it was 14.8%; in the experiment with NCI-H520 [4], 59.4%; in the experiment with NCI-H520 [5], 97.4%; in the experiment with PC-3 [6], 97.8%.

With `COC(=O)[C@H]1CCCN1C(=O)[C@@H]1Cc2c([nH]c3ccccc23)[C@@H](c2cc(OC)c(O)c(OC)c2)N1`, the Cell survival in the experiment with PC-3 [2] amounted to 66.3%; in the experiment with NCI-H520 [4] it was 94.3%; in the experiment with NCI-H520 [7] it was 61%; with PC-3 [8], 99.4%; in the experiment with PC-3 [9], 98%; with NCI-H520 [5], 86.1%.

Turning to `COC(=O)[C@@H]1CCCN1C(=O)[C@@H]1Cc2c([nH]c3ccccc23)[C@@H](c2cc(OC)c(O)c(OC)c2)N1`, the Cell survival in the experiment on PC-3 [1] was 98.3%; in the experiment with PC-3 [2] it was >100%; with NCI-H520 [3], 86.6%; in the experiment with NCI-H520 [4], 80.5%; in the experiment on PC-3 [9] it was 96.8%; with NCI-H520 [5], 83.4%. Moreover, in [10], the DNA relaxation entry was “drug does not interact with topo II”.
